Assay results as given in ChEMBL document CHEMBL2321684, “Novel hybrids of optically active ring-opened 3-n-butylphthalide derivative and isosorbide as potential anti-ischemic stroke agents” (J Med Chem, 2013).
pIC50: −log10 of the molar value. The source made the active and inactive calls. The calls are words filed in the database; no cut-off is given here.

Key:
Rattus norvegicus [1] = assay: Antiischemic activity in Sprague-Dawley rat assessed as reduction in middle cerebral artery occlusion-induced abnormal changes in brain at 80 mg/kg administered via gavage for 7 days prior to middle cerebral artery occlusion-challenge measured after 24 hrs by microscopic analysis; type: functional, organism-based; design: dose 80 mg/kg
Outline: (§1)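 Male SD rats (280−320 g), n = 12 per group, dosed by gavage daily for 7 days in 0.5% CMC-Na vehicle. Sham animals received vehicle only. Two hours after the last dose, rats were anesthetized with chloral hydrate (300 mg/kg ip) and given MCAO for 2 h, then reperfused. Body temperature was held at 37 °C. All endpoints were read at 24 h post reperfusion.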

[2] = Stability in artificial intestinal juice assessed as compound remaining at pH 6.8 after 4 hr by HPLC analysis; type: physicochemical; conditions: simulated gi fluid, pH 6.8, 4 h
[3] = Stability in artificial gastric juice assessed as compound remaining at pH 1.5 after 4 hr by HPLC analysis; type: physicochemical; conditions: simulated gi fluid, pH 1.5, 4 h
Rattus norvegicus [4] = assay: Antiischemic activity in Sprague-Dawley rat assessed as reduction in middle cerebral artery occlusion-induced neurological deficit scores at 340 mg/kg administered via gavage for 7 days prior to middle cerebral artery occlusion-challenge measured after 24 hrs relative to control; type: functional, organism-based; design: dose 340 mg/kg; outline: as §1
[5] = Biodistribution in ICR mouse brain at 680 mg/kg, po after 2 hrs by HPLC analysis; type: ADME, organism-based; design: dose 680 mg/kg, route oral; conditions: read-out: Drug uptake
Outline: (§2)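 Male ICR mice (30−35 g), n = 6 per time point, were given a single 680 mg/kg gavage dose and sacrificed at 0.5, 1, 2, 4 and 8 h. Brains were rinsed, weighed and homogenized in 3 volumes of saline. Plasma and homogenate were precipitated with 3 volumes of acetonitrile.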

[6] = Antiplatelet aggregation activity in rabbit platelets assessed as inhibition of arachidonic acid-induced platelet aggregation incubated for 5 mins prior to arachidonic acid-challenge measured within 5 mins by Born's turbidimetric analysis; type: functional, cell-based; conditions: Oryctolagus cuniculus
Outline: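 Rabbit citrated PRP was adjusted to 400−450 × 10⁹ platelets/L and preincubated for 5 min at 37 °C with vehicle DMSO or compound at 0.1−1.6 mM (at least five concentrations). Aggregation was induced with arachidonic acid (0.33 mM, per the methods text). Maximum aggregation rate was recorded over 5 min by Born's turbidimetry, and IC₅₀ was derived from inhibition versus vehicle (mean ± SD).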

[7] = Stability in artificial intestinal juice assessed as compound remaining at pH 6.8 measured immediately by HPLC analysis; type: physicochemical; conditions: simulated gi fluid
Rattus norvegicus [8] = assay: (§3) Antiischemic activity in Sprague-Dawley rat assessed as reduction in middle cerebral artery occlusion-induced water content in brain at 340 mg/kg administered via gavage for 7 days prior to middle cerebral artery occlusion-challenge measured after 24 hrs relative to control; type: functional, organism-based; design: dose 340 mg/kg; outline: as §1
[9] = Stability in artificial intestinal juice assessed as compound remaining at pH 6.8 after 1 hr by HPLC analysis; type: physicochemical; conditions: simulated gi fluid, pH 6.8, 1 h
Rattus norvegicus [10] = assay: Antiischemic activity in Sprague-Dawley rat assessed as reduction in middle cerebral artery occlusion-induced necrosis in neurons at 340 mg/kg administered via gavage for 7 days prior to middle cerebral artery occlusion-challenge measured after 24 hrs by microscopic analysis; type: functional, organism-based; design: dose 340 mg/kg; outline: as §1
Mus musculus [11] = assay: Antithrombotic activity in Swiss ICR mouse assessed as inhibition of collagen/adrenaline-induced acute systemic vascular thromboembolism at 160 mg/kg, po administered for 7 days prior to collagen/adrenaline-challenge measured up to 15 mins relative to control; type: functional, organism-based; design: dose 160 mg/kg
Outline: (§4)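 Male Swiss ICR mice (30−35 g), n = 15 per group, dosed by gavage daily for 7 days in DMSO vehicle. Two hours after the last dose, mice received collagen (0.21 mg/kg) plus adrenaline (44.5 μg/kg) iv. Survival was monitored for 15 min and reported as % surviving.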

[12] = Plasma concentration in ICR mouse at 680 mg/kg, po after 0.5 hrs by HPLC analysis; type: ADME, organism-based; design: dose 680 mg/kg, route oral; outline: as §2
[13] = Biodistribution in ICR mouse brain at 680 mg/kg, po after 0.5 hrs by HPLC analysis; type: ADME, organism-based; design: dose 680 mg/kg, route oral; conditions: read-out: Drug uptake; outline: as §2
[14] = Plasma concentration in ICR mouse at 680 mg/kg, po after 2 hrs by HPLC analysis; type: ADME, organism-based; design: dose 680 mg/kg, route oral; outline: as §2
Rattus norvegicus [15] = assay: as §3, with “infarct size” for “water content”, “80” for “340”, “hrs by triphenyltetrazolium chloride assay” for “hrs”; type: functional, organism-based; design: dose 80 mg/kg; outline: as §1
Rattus norvegicus [16] = assay: Antiischemic activity in Sprague-Dawley rat assessed as reduction in middle cerebral artery occlusion-induced abnormal changes in brain at 340 mg/kg administered via gavage for 7 days prior to middle cerebral artery occlusion-challenge measured after 24 hrs by microscopic analysis; type: functional, organism-based; design: dose 340 mg/kg; outline: as §1
[17] = Stability in artificial gastric juice assessed as compound remaining at pH 1.5 after 2 hr by HPLC analysis; type: physicochemical; conditions: simulated gi fluid, pH 1.5, 2 h
Rattus norvegicus [18] = assay: Antiischemic activity in Sprague-Dawley rat assessed as reduction in middle cerebral artery occlusion-induced necrosis in neurons at 80 mg/kg administered via gavage for 7 days prior to middle cerebral artery occlusion-challenge measured after 24 hrs by microscopic analysis; type: functional, organism-based; design: dose 80 mg/kg; outline: as §1
[19] = Stability in artificial intestinal juice assessed as compound remaining at pH 6.8 after 2 hr by HPLC analysis; type: physicochemical; conditions: simulated gi fluid, pH 6.8, 2 h
[20] = Biodistribution in ICR mouse brain at 680 mg/kg, po after 1 hr by HPLC analysis; type: ADME, organism-based; design: dose 680 mg/kg, route oral; conditions: read-out: Drug uptake; outline: as §2
[21] = Stability in artificial intestinal juice assessed as compound remaining at pH 6.8 after 8 hr by HPLC analysis; type: physicochemical; conditions: simulated gi fluid, pH 6.8, 8 h
[22] = Stability in artificial gastric juice assessed as compound remaining at pH 1.5 after 1 hr by HPLC analysis; type: physicochemical; conditions: simulated gi fluid, pH 1.5, 1 h
Rattus norvegicus [23] = assay: Antiischemic activity in Sprague-Dawley rat assessed as reduction in middle cerebral artery occlusion-induced neurological deficit scores at 80 mg/kg administered via gavage for 7 days prior to middle cerebral artery occlusion-challenge measured after 24 hrs relative to control; type: functional, organism-based; design: dose 80 mg/kg; outline: as §1
[24] = Plasma concentration in ICR mouse at 680 mg/kg, po after 1 hrs by HPLC analysis; type: ADME, organism-based; design: dose 680 mg/kg, route oral; outline: as §2
Rattus norvegicus [25] = assay: Antiischemic activity in Sprague-Dawley rat assessed as reduction in middle cerebral artery occlusion-induced inflammatory infiltrates in brain at 80 mg/kg administered via gavage for 7 days prior to middle cerebral artery occlusion-challenge measured after 24 hrs by microscopic analysis; type: functional, organism-based; design: dose 80 mg/kg; outline: as §1
[26] = Plasma concentration in ICR mouse at 680 mg/kg, po after 8 hrs by HPLC analysis; type: ADME, organism-based; design: dose 680 mg/kg, route oral; outline: as §2
[27] = Plasma concentration in ICR mouse at 680 mg/kg, po after 4 hrs by HPLC analysis; type: ADME, organism-based; design: dose 680 mg/kg, route oral; outline: as §2
Mus musculus [28] = assay: Antithrombotic activity in Swiss ICR mouse assessed as inhibition of collagen/adrenaline-induced acute systemic vascular thromboembolism at 680 mg/kg, po administered for 7 days prior to collagen/adrenaline-challenge measured up to 15 mins relative to control; type: functional, organism-based; design: dose 680 mg/kg; outline: as §4
Rattus norvegicus [29] = assay: as §3, with “infarct size” for “water content”, “hrs by triphenyltetrazolium chloride assay” for “hrs”; type: functional, organism-based; design: dose 340 mg/kg; outline: as §1

Stability [2]: 4.89 µM
Stability [3]: 4.79 µM
concentration at 2 h [5]: 174 ng/mL
pIC50 [6]: 4.30
Stability [7]: 4.97 µM
Stability [9]: 4.86 µM
concentration at 0.5 h [12]: 320 ng/mL
concentration at 0.5 h [13]: 408 ng/mL
concentration at 2 h [14]: 186 ng/mL
Stability [17]: 5 µM
Stability [19]: 5.04 µM
concentration at 1 h [20]: 260 ng/mL
Stability [21]: 4.92 µM
Stability [22]: 4.89 µM
concentration at 1 h [24]: 241 ng/mL
concentration at 8 h [26]: 69.7 ng/mL
concentration at 4 h [27]: 126 ng/mL
SMILES: CCCC[C@H](OC(=O)CN1CCN(C)CC1)c1ccccc1C(=O)O[C@H]1CO[C@H]2[C@@H]1OC[C@H]2OC(=O)c1ccccc1[C@H](CCCC)OC(=O)CN1CCN(C)CC1
Activity (Rattus norvegicus [1]): Active
Activity (Rattus norvegicus [4]): Active
Activity (Rattus norvegicus [8]): Active
Activity (Rattus norvegicus [10]): Active
Activity (Mus musculus [11]): Active
Activity (Rattus norvegicus [15]): Active
Activity (Rattus norvegicus [16]): Active
Activity (Rattus norvegicus [18]): Active
Activity (Rattus norvegicus [23]): Active
Activity (Rattus norvegicus [25]): Active
Activity (Mus musculus [28]): Active
Activity (Rattus norvegicus [29]): Active
